Experimental data as given in ChEMBL document CHEMBL2163340, “Fluostatins I-K from the South China Sea-derived micromonospora rosaria SCSIO N160” (J Nat Prod, 2012).
pIC50: −log10 of the molar value. Converted amounts (≈) assume the structure as drawn.

Tests used:
[1] = tested on: MCF7; assay: Cytotoxicity against human MCF7 cells by SRB assay; assay type: functional, cell-based
Outline: (§1)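 Sulforhodamine B assay following a previously described protocol, run on three human tumour lines: MCF-7 (breast adenocarcinoma), NCI-H460 (non-small-cell lung cancer) and SF-268 (glioma). Activity was reported as IC50.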

[2] = tested on: NCI-H460; assay: Cytotoxicity against human NCI-H460 cells by SRB assay; assay type: functional, cell-based; outline: as §1
[3] = tested on: SF-268; assay: Cytotoxicity against human SF268 cells by SRB assay; assay type: functional, cell-based; outline: as §1
[4] = tested on: Candida albicans; assay: Antifungal activity against Candida albicans ATCC 10231 after 18 hrs by broth microdilution method; assay type: functional; conditions: ATCC 10231, 18 h
Outline: (§2)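 Broth microdilution. Pre-cultures were grown 16 h on a rotary shaker: the bacteria at 37 °C and C. albicans at 28 °C. Each was adjusted with sterile medium to OD600 0.04–0.06, diluted a further 10-fold, and dispensed to plates. Compounds were serially diluted from 64 to 0.125 μg/mL in duplicate. OD600 was read after 18 h. MIC was the lowest concentration completely inhibiting visible growth, taken from two independent experiments.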

[5] = tested on: Bacillus subtilis; assay: Antibacterial activity against Bacillus subtilis SCSIO BS01 after 18 hrs by broth microdilution method; assay type: functional; conditions: SCSIO BS01, 18 h; outline: as §2
[6] = tested on: Bacillus thuringiensis; assay: Antibacterial activity against Bacillus thuringiensis SCSIO BT01 after 18 hrs by broth microdilution method; assay type: functional; conditions: SCSIO BT01, 18 h; outline: as §2
[7] = tested on: Staphylococcus aureus; assay: Antibacterial activity against Staphylococcus aureus ATCC 29213 after 18 hrs by broth microdilution method; assay type: functional; conditions: ATCC 29213, 18 h; outline: as §2
[8] = tested on: Escherichia coli; assay: Antibacterial activity against Escherichia coli ATCC 25922 after 18 hrs by broth microdilution method; assay type: functional; conditions: ATCC 25922, 18 h; outline: as §2

| MIC [4] [µg/mL] | MIC [5] [µg/mL] | MIC [6] [µg/mL] | MIC [7] [µg/mL] | MIC [8] [µg/mL] | SMILES | pIC50 [1] | pIC50 [2] | pIC50 [3] |
| --- | --- | --- | --- | --- | --- | --- | --- | --- |
| > 64 | > 64 | > 64 | > 64 | > 64 | CC(C)C(=O)O[C@@H]1c2c(cc(O)c3c2C(=O)c2cccc(O)c2-3)C(=O)[C@@]2(C)O[C@@H]12 [FLUOSTATIN D] | < 4.00 | < 4.00 | < 4.00 |
| > 64 | > 64 | > 64 | > 64 | > 64 | C[C@]1(Cl)C(=O)c2cc(O)c3c(c2[C@@H](O)[C@@H]1O)C(=O)c1cccc(O)c1-3 [FLUOSTATIN E] | < 4.00 | < 4.00 | < 4.00 |
| > 64 | > 64 | > 64 | 32 (≈ 94.6 µM) | > 64 | CO[C@@H]1c2c(cc(O)c3c2C(=O)c2cccc(O)c2-3)C(=O)[C@@]2(C)O[C@@H]12 [FLUOSTATIN F] | < 4.00 | < 4.00 | < 4.00 |
| > 64 | > 64 | > 64 | > 64 | > 64 | CC(C)C(=O)O[C@@H]1c2c(cc(O)c3c2C(=O)c2cccc(O)c2-3)C(=O)[C@H](C)[C@H]1O [FLUOSTATIN I] | < 4.00 | < 4.00 | < 4.00 |
| > 64 | > 64 | > 64 | > 64 | > 64 | CCC(C)C(=O)O[C@@H]1c2c(cc(O)c3c2C(=O)c2cccc(O)c2-3)C(=O)[C@@]2(C)O[C@@H]12 (some centres not stated) [FLUOSTATIN J] | < 4.00 | < 4.00 | < 4.00 |
| > 64 | > 64 | > 64 | > 64 | > 64 | C[C@]1(O)C=Cc2c(cc(O)c3c2C(=O)c2cccc(O)c2-3)C1=O [FLUOSTATIN K] | < 4.00 | < 4.00 | < 4.00 |
| > 64 | > 64 | > 64 | 16 (≈ 49.3 µM) | > 64 | C[C@]12O[C@H]1[C@H](O)c1c(cc(O)c3c1C(=O)c1cccc(O)c1-3)C2=O [FLUOSTATINS C] | < 4.00 | < 4.00 | < 4.00 |
| > 64 | 64 (≈ 210 µM) | 4 (≈ 13.1 µM) | 0.25 (≈ 0.819 µM) | 32 (≈ 105 µM) | Cc1cc(O)c2c3c(ncc2c1)C(=O)c1c(O)cccc1C3=O [PHENANTHROVIRIDONE] | 6.77 | 5.66 | 7.05 |
| > 64 | 16 (≈ 47.3 µM) | 8 (≈ 23.6 µM) | 1 (≈ 2.96 µM) | 16 (≈ 47.3 µM) | C[C@]1(O)CC(=O)c2c(cc(O)c3c2C(=O)c2cccc(O)c2C3=O)C1 [RABELOMYCIN] | 5.37 | 5.00 | 5.26 |
